These entries were drawn from the full list.
PGC1a Ac signal: raises PGC1a acetylation signal in U2OS cells; activation, % at 15.6 µM; AID 651723; 0.21% of 350,000 active; U2OS PGC1a acetylation AlphaScreen, overnight;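 active = every replicate reaching activation of at least 50%, whatever the mean replicate activation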;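 note: hits raise the AlphaScreen acetylation signal above neutral controls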
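Incubation: overnight compound treatment, 37 °C. System: U2OS cells transduced with flag-tagged PGC1a and GCN5 acetyltransferase. Detection: AlphaScreen lysate read. Compound: single-point compound dosing.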
* = called active by the depositor.

SMILES	PGC1a Ac signal
Cc1ccc(-n2c(SCC(N)=O)nnc2-c2ccc(S(=O)(=O)N3CCCCC3)cc2)c(C)c1	63*
CC1(C)CCC[C@]2(C)[C@H]3Cc4cc(O)ccc4O[C@]3(C)CC[C@@H]12	67*
CCOC(=O)c1c(C)n(C)c2ccc(OCC(O)Cn3nc(C)c(Br)c3C)cc12 (configuration not stated)	61*
O=C1CN(C(=O)Cn2ncc(Cl)c(Cl)c2=O)c2ccccc2N1	74*
CCN(CC)Cc1c(O)ccc2c([N+](=O)[O-])c(C)n(-c3ccc(OC)cc3)c12	-46
Cn1nc(-c2ccccn2)nc2c(=O)n(C)c(=O)nc1-2	-80
Cc1nc2ccccc2nc(C)c1=NO	-48
Cc1cc(C)c2c(=O)[nH]n(C3CCCCCC3)c2n1	-88
CCN1CCN(Cc2ccc(NC(=O)c3cc(NC(=O)c4cncc(-c5ccc(C#N)cc5)c4)cc(OC)c3)cc2C(F)(F)F)CC1	-86
Cc1cc(C)n2c(SCC(=O)NCc3ccco3)nnc2n1	63*
CN(NC(=O)c1ccccc1)C1=NS(=O)(=O)c2ccccc21	-40
O=C(Cn1nc(C(=O)O)c2ccccc2c1=O)Nc1cccc(Br)c1	-52
Cc1cc(OCC(=O)NNC(=O)c2cnccn2)cc(C)c1Cl	-85
COc1ccc(NC(=O)N[C@H]2CC[C@H](CCn3cc(-c4ccccc4F)nn3)O[C@@H]2CO)cc1	-69
CCc1cc(C=NC2CCCCC2)c(O)s1	61*
C[C@@H]1CN([C@@H](C)CO)C(=O)c2cc(C#CCN(C)C)cnc2O[C@@H]1CN(C)S(=O)(=O)c1cn(C)cn1	-68
Cc1ccccc1NC(=O)/C(C#N)=C\c1cc(C)n(-c2ccc(C(=O)O)cc2)c1C	-44
C[C@@H]1CN([C@@H](C)CO)C(=O)c2cccc(NC(=O)c3ccc(-c4nccs4)cc3)c2O[C@@H]1CN(C)C(=O)Nc1ccc(C(F)(F)F)cc1	-55
CSCCC(NC(=O)OC(C)(C)C)C(=O)Oc1ccc2c(=O)c(-c3ccc4c(c3)OCCO4)coc2c1 (configuration not stated)	73*
CCOC(=O)c1ccc(NC(=O)Nc2ccc(F)cc2)cc1	-45
CCC(C)(C)n1nnnc1C(c1cccnc1)N1CCCC(C)C1 (configuration not stated)	-43
N#CC1=C(N)Oc2n[nH]c(-c3ccccc3)c2C1c1ccncc1 (configuration not stated)	55*
Fc1ccc(CO/N=C/C2=C(Cl)c3ccccc3CC2)cc1	-79
O=C(NC(=S)Nc1ccc(CN2CCCCC2)cc1)c1cc2ccccc2o1	-43
CC(=O)Nc1cccc(-c2ccnc3c2CC(C)(C(=O)Nc2ccc4c(c2)OCO4)O3)c1 (configuration not stated)	70*
SMILES	PGC1a Ac signal
C[C@H]1CN([C@@H](C)CO)C(=O)c2cccc(NC(=O)C3CCCCC3)c2O[C@H]1CN(C)Cc1ccc(C(=O)Nc2ccccc2N)cc1	173*
CCn1nnc(NC(=O)c2ccc(C(C)(C)C)cc2)n1	-41
NCc1cccc(-n2cccn2)c1	-54
O=C(Nc1ccccc1F)N1CCCCN2[C@H](CO)[C@H](c3ccc(C#Cc4ccccc4)cc3)[C@H]2C1	72*
CCNC(=O)NC(=O)COc1ccccc1C#N	-45
CCOc1ccccc1NC(=O)c1ccc2ccccc2c1	-88
O=C(CN1C(=O)C2C3CC(C(Br)C3Br)C2C1=O)OCC(=O)c1cccc([N+](=O)[O-])c1 (configuration not stated)	-76
C[C@H]1CN([C@@H](C)CO)C(=O)c2cc(NC(=O)Nc3cccc4ccccc34)ccc2O[C@H]1CN(C)S(=O)(=O)c1ccc(Cl)cc1	-41
CCCCn1c(=NC(=O)c2cccnc2)c(C(=O)OCC)cc2c(=O)n3ccccc3nc21	115*
COc1ccc(OC)c(/C=N/NC(=O)c2[nH]ncc2Br)c1	-44
O=C(NCC1CC1)Nc1ccccc1F	-83
O=C(NC(Nc1cc(C(F)(F)F)ccc1Cl)C(=O)c1ccccc1)c1ccccc1 (configuration not stated)	100*
CCCNC(=O)c1ccc(COc2ccc(Cl)cc2)o1	-48
CCN(CC)c1ccc(NC(=O)c2cc(OC)cc(OC)c2)c(C)c1	99*
COc1ccc(NC(=O)/C(Cl)=C(/Cl)S(=O)Cc2ccccc2)cn1 (configuration not stated)	-71
O=C(c1nc2nc(-c3ccccc3)cc(C(F)(F)F)n2n1)N1CCCCC1	-41
COc1ccc(S(=O)(=O)Nc2ccc3c(c2)C(=O)N([C@H](C)CO)C[C@H](C)[C@H](CN(C)S(=O)(=O)c2cn(C)cn2)OCCCC[C@@H](C)O3)cc1	-55
CCCOC1CCCN(C(=O)c2cc(Cl)c(Cl)cc2C(=O)O)C1 (configuration not stated)	87*
O=S(=O)(c1ccc(Cl)cc1)c1snnc1-c1ccccc1	-42
O=C(CSc1nnc(-c2ccccc2)n1-c1ccc(Cl)cc1)N/N=C/c1ccccc1C(=O)O	-45
COc1cc(/C=C2\COC/C(=C\c3ccc(O)c(OC)c3)C2=O)ccc1O	90*
Fc1cccc(CN2C[C@@H]3N[C@H](C2)C3c2ccc(-c3ccccc3)cc2)c1 (some centres not stated)	-97
Cn1c(CCN2CCCCC2)nc2cc(NS(=O)(=O)c3ccccc3)ccc21	64*
CCOC(=O)C1=C(NC(=O)c2ccc(Br)o2)Nc2ccccc2N=C1	-42
CCOC(=O)N1CCN(C(=O)c2cc(Cl)c(Cl)cc2C(=O)O)CC1	-84
SMILES	PGC1a Ac signal
CCN(CC)c1ccc(S(=O)(=O)N2CCOCC2)cc1NC(=O)Cn1nc(C)c([N+](=O)[O-])c1C	-48
CN(C[C@H]1N[C@@H](CO)[C@@H]1c1ccc(C2=CCCC2)cc1)C(=O)c1cccc(F)c1	-76
O=C(C[C@@H]1C=C[C@@H](NC(=O)CN2CCOCC2)[C@H](CO)O1)NC1CCCCC1	-51
O=[N+]([O-])c1nn(-c2ccc(Cl)cc2)n(O)c1=NCc1ccncc1	-46
O=C(CC1CC1)N[C@H]1CC[C@@H](CCNS(=O)(=O)c2ccc(Cl)cc2)O[C@@H]1CO	-67
Cc1ccc(S(=O)(=O)C(C#N)c2nc3ccccc3nc2N2CCCC2)cc1 (configuration not stated)	-50
C[C@@H]1CCCCO[C@H](CN(C)Cc2ccc3c(c2)OCO3)[C@@H](C)CN([C@@H](C)CO)C(=O)c2cc(NC(=O)Nc3ccc(C(F)(F)F)cc3)ccc2O1	-53
COc1cccc2c1C(=O)c1c(O)c3c(c(O)c1C2=O)CC(O)(C(C)=O)CC3OC1CC(N(C)C)C(O)C(C)O1 (configuration not stated)	-40
COc1ccc(N(C)S(=O)(=O)c2cccc(C(=O)Nc3ccc(-n4cnnn4)cc3)c2)cc1	67*
CCOc1ccc(-c2[nH]ncc2-c2ccc(OC)c(OC)c2)c(O)c1	68*
COc1ccc(Cl)cc1NC(=O)CN1CCC(n2nnc3cc(C)ccc32)CC1	-51
CC(=O)N1/C(=C/c2ccc(N(C)C)cc2)C(=O)c2ccccc21	75*
O=C(Nc1cccc(NC(=O)c2cccs2)c1)c1ccc([N+](=O)[O-])o1	94*
O=C(CNC(=O)c1sc2ccccc2c1Cl)NCc1ccccc1	-52
CC(C)CC#Cc1ccc([C@H]2[C@H](CO)N3C(=O)CN(C(=O)Nc4cc(F)ccc4F)C[C@@H]23)cc1	-57

Screens from PubChem.
